The source made the active and inactive calls.
Experiments:
[1] = Antifilarial activity against Molinema dessetae in vivo in Proechimys oris the natural host at a dose of 200 mg/kg subcutaneously once a day for 5 days. Value is expressed as number of infected P. oris.; assay type: functional; conditions: route subcutaneous
Outline: (§1)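 Proechimys oris of both sexes were each infected with 200 infective larvae dissected from Aedes aegypti mosquitoes. Microfilaremia was checked, and the rodents were treated 150–180 days post-infection. Compound was given subcutaneously as a 1% carboxymethylcellulose suspension once daily for 5 consecutive days. Microfilaremia was followed for 6 weeks, then adult male and female worms were counted at autopsy. A compound was scored active if no males and ≤1.6 females were found (p = 0.12).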

[2] = system: molinema dessetae; test: Antifilarial activity against Molinema dessetae in vivo against male adult worms at a dose of 200 mg/kg subcutaneously once a day for 5 days; Inactive; assay type: functional, organism-based; design: dose 200 mg/kg; outline: as §1
[3] = system: molinema dessetae; test: Antifilarial activity against Molinema dessetae in vivo against female adult worms at a dose of 200 mg/kg subcutaneously once a day for 5 days; Inactive; assay type: functional, organism-based; design: dose 200 mg/kg; outline: as §1
[4] = system: molinema dessetae;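 note: in vitro assay on infective-stage larvae, EC90 being the concentration lethal to 90% of larvae after 7 days of exposure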
[5] = Effective concentration of compound necessary to kill 50% of infective larvae of Molinema dessetae after 7 days was determined in vitro; assay type: functional
[6] = system: molinema dessetae; test: Antifilarial activity against Molinema dessetae in vivo against male adult worms at a dose of 200 mg/kg subcutaneously once a day for 5 days; Active; assay type: functional, organism-based; design: dose 200 mg/kg; outline: as §1
[7] = system: molinema dessetae; test: Antifilarial activity against Molinema dessetae in vivo against female adult worms at a dose of 10 mg/kg subcutaneously once a day for 5 days; Inactive; assay type: functional, organism-based; design: dose 10 mg/kg; outline: as §1
[8] = system: molinema dessetae; test: Antifilarial activity against Molinema dessetae in vivo against male adult worms at a dose of 100 mg/kg subcutaneously once a day for 5 days; Active; assay type: functional, organism-based; design: dose 100 mg/kg; outline: as §1
[9] = system: molinema dessetae; test: Antifilarial activity against Molinema dessetae in vivo against female adult worms at a dose of 200 mg/kg subcutaneously once a day for 5 days; Active; assay type: functional, organism-based; design: dose 200 mg/kg; outline: as §1
[10] = Antifilarial activity against Molinema dessetae in vivo in Proechimys oris the natural host at a dose of 10 mg/kg subcutaneously once a day for 5 days. Value is expressed as number of infected P. oris.; assay type: functional; conditions: route subcutaneous; outline: as §1
[11] = Antifilarial activity against Molinema dessetae in vivo in Proechimys oris the natural host at a dose of 100 mg/kg subcutaneously once a day for 5 days. Value is expressed as number of infected P. oris.; assay type: functional; conditions: route subcutaneous; outline: as §1
[12] = system: molinema dessetae; test: Effective concentration of compound necessary to kill 90% of infective larvae of Molinema dessetae after 7 days was determined in vitro; Value ranges from 100-500; assay type: functional
Outline: (§2)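 Infective larvae from the intermediate host were decontaminated and held 20 per 1.5 mL in a biphasic medium: L929 feeder layer with RPMI and fetal calf serum (90:10), plus penicillin and streptomycin. Compound solutions at several concentrations were made in DMSO, and 10 μL of each was added. After 7 days, survival was corrected by control, in duplicate runs. EC ranges are given in μM.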

[13] = Effective concentration of compound necessary to kill 50% of infective larvae of Molinema dessetae after 7 days was determined in vitro; Value ranges from 20-100; assay type: functional; outline: as §2
[14] = Effective concentration of compound necessary to kill 50% of infective larvae of Molinema dessetae after 7 days was determined in vitro; Value ranges from 100-500; assay type: functional; outline: as §2
[15] = system: molinema dessetae; test: Effective concentration of compound necessary to kill 90% of infective larvae of Molinema dessetae after 7 days was determined in vitro; Value ranges from 20-100; assay type: functional; outline: as §2
[16] = system: molinema dessetae; test: Antifilarial activity against Molinema dessetae in vivo against female adult worms at a dose of 100 mg/kg subcutaneously once a day for 5 days; Inactive; assay type: functional, organism-based; design: dose 100 mg/kg; outline: as §1
[17] = system: molinema dessetae; test: Antifilarial activity against Molinema dessetae in vivo against male adult worms at a dose of 100 mg/kg subcutaneously once a day for 5 days; Inactive; assay type: functional, organism-based; design: dose 100 mg/kg; outline: as §1

Row | Compound | Activity [1] | Activity [2] | Activity [3] | EC90 [4] | EC50 [5] | further results
1 | O=S(=O)(C1CC1c1ccccc1)N1CCOCC1 (stereo not drawn) | 2 | inactive | inactive |  |  | 
2 | C[C@@]1(c2ccccc2)O[C@@H]1S(=O)(=O)N1CCOCC1 | 2 | inactive | inactive | > 500 µM | > 500 µM | 
3 | O=S(=O)(C#Cc1ccccc1)N1CCOCC1 | 2 |  |  | < 20 µM | < 20 µM | Activity [6]: Active; Activity [7]: inactive; Activity [8]: Active; Activity [9]: Active; Activity [10]: 2; Activity [11]: 2
4 | CC1OC1S(=O)(=O)N(C)C (stereo not drawn) | 2 | inactive | inactive |  |  | EC90 [12]: 500 µM; EC50 [13]: 100 µM
5 | O=S(=O)(C1OC1c1ccc(Cl)cc1)N1CCOCC1 (stereo not drawn) | 2 | inactive | inactive |  |  | EC90 [12]: 500 µM; EC50 [13]: 100 µM
6 | CN1CCN(S(=O)(=O)/C=C/c2ccccc2)CC1 | 1 | inactive | inactive | > 500 µM |  | EC50 [14]: 500 µM
7 | Cc1ccccc1C1OC1S(=O)(=O)N1CCOCC1 (stereo not drawn) | 1 | inactive | inactive | < 20 µM | < 20 µM | 
8 | O=S(=O)(C1OC1c1ccccc1)N1CCN(c2cccc(C(F)(F)F)c2)CC1 (stereo not drawn) | 2 | inactive | inactive |  |  | EC90 [15]: 100 µM; EC50 [13]: 100 µM
9 | CN1CCN(S(=O)(=O)C#Cc2ccccc2)CC1 | 1 | inactive | inactive | < 20 µM | < 20 µM | 
10 | CN1CCN(S(=O)(=O)[C@@H]2O[C@@H]2c2ccccc2)CC1 |  |  |  |  |  | Activity [16]: inactive; EC90 [12]: 500 µM; EC50 [13]: 100 µM; Activity [17]: inactive; Activity [11]: 2
11 | O=S(=O)(C1OC1c1ccc(Cl)c(Cl)c1)N1CCOCC1 (stereo not drawn) | 2 |  |  |  | < 20 µM | Activity [6]: Active; EC90 [15]: 100 µM; Activity [9]: Active
12 | Cc1cccc(C2OC2S(=O)(=O)N2CCOCC2)c1 (stereo not drawn) | 2 | inactive | inactive | < 20 µM | < 20 µM | 
13 | O=S(=O)(/C=C/c1ccccc1)N1CCOCC1 | 2 | inactive | inactive | > 500 µM | > 500 µM | 
14 | CN(C)S(=O)(=O)/C=C\c1ccccc1 |  |  |  |  |  | EC90 [12]: 500 µM; EC50 [14]: 500 µM
15 | C[C@]1(c2ccccc2)O[C@@H]1S(=O)(=O)N1CCOCC1 | 2 | inactive | inactive | > 500 µM | > 500 µM | 
16 | CN(C)S(=O)(=O)[C@@H]1O[C@@H]1c1ccccc1 |  |  |  |  |  | EC90 [12]: 500 µM; EC50 [14]: 500 µM
17 | C1COCCN1 [MORPHOLINE] |  |  |  | > 500 µM | > 500 µM | 
18 | Cc1cccc(C2OC2S(=O)(=O)N2CCN(C)CC2)c1 (stereo not drawn) |  |  |  |  |  | EC90 [12]: 500 µM; EC50 [14]: 500 µM
19 | O=S(=O)([C@@H]1O[C@@H]1c1ccccc1)N1CCOCC1 | 2 | inactive | inactive |  |  | EC90 [12]: 500 µM; EC50 [13]: 100 µM

Row | Compound | Activity [1] | Activity [2] | Activity [3] | EC90 [4] | EC50 [5] | further results
20 | IVERMECTIN |  |  |  |  | < 20 µM | 
21 | O=S(=O)(/C=C\c1ccccc1)N1CCOCC1 |  |  |  | > 500 µM |  | EC50 [14]: 500 µM
22 | O=S(=O)(C1OC1c1ccc(Cl)c(Cl)c1)N1CCCC1 (stereo not drawn) |  |  |  |  |  | EC90 [15]: 100 µM; EC50 [13]: 100 µM
23 | O=[N+]([O-])c1ccc(C2OC2S(=O)(=O)N2CCOCC2)cc1 (stereo not drawn) |  |  |  | < 20 µM | < 20 µM | 
24 | O=C(CN1CCOCC1)c1ccccc1 |  |  |  | > 500 µM | > 500 µM | Activity [16]: inactive; Activity [17]: inactive; Activity [11]: 2
25 | C[C@@H]1O[C@H]1S(=O)(=O)N1CCOCC1 | 2 | inactive | inactive | > 500 µM | > 500 µM | 
26 | CCN(CC)C(=O)N1CCN(C)CC1 [DIETHYLCARBAMAZINE] | 2 |  |  | > 500 µM | > 500 µM | Activity [6]: Active; Activity [9]: Active
27 | CN1CCNCC1 [METHYLPIPERAZINE] |  |  |  | > 500 µM | > 500 µM | 
28 | CN1CCN(S(=O)(=O)C2CC2c2ccccc2)CC1 (stereo not drawn) | 2 | inactive | inactive | > 500 µM |  | EC50 [14]: 500 µM
29 | CN(C)S(=O)(=O)C#Cc1ccccc1 | 2 |  | inactive | > 500 µM |  | Activity [6]: Active; EC50 [14]: 500 µM
30 | CN1CCN(CC(=O)c2ccccc2)CC1 |  |  |  | > 500 µM | > 500 µM | Activity [16]: inactive; Activity [17]: inactive; Activity [11]: 1
31 | C[C@H]1O[C@H]1S(=O)(=O)N1CCOCC1 |  |  |  | > 500 µM |  | EC50 [14]: 500 µM
32 | CCOC(=O)N1CCN(S(=O)(=O)C2OC2c2ccccc2)CC1 (stereo not drawn) | 2 | inactive | inactive |  | < 20 µM | EC90 [15]: 100 µM
33 | CN1CCN(S(=O)(=O)CC(=O)c2ccccc2)CC1 |  |  |  | > 500 µM | > 500 µM | 
34 | Cc1ccc(C2OC2S(=O)(=O)N2CCN(C)CC2)cc1 (stereo not drawn) | 2 | inactive | inactive |  |  | EC90 [12]: 500 µM; EC50 [13]: 100 µM
35 | CCCCCCc1ccc(C2OC2S(=O)(=O)N2CCOCC2)cc1 (stereo not drawn) | 1 | inactive | inactive |  |  | 
36 | C=C(CS(=O)(=O)N1CCN(C)CC1)c1ccccc1 |  |  |  | > 500 µM |  | EC50 [14]: 500 µM
37 | O=S(=O)(C1OC1c1ccccc1)N1CCN(c2ccccc2)CC1 (stereo not drawn) |  |  |  |  |  | EC90 [15]: 100 µM; Activity [16]: inactive; EC50 [13]: 100 µM; Activity [17]: inactive; Activity [11]: 2
38 | O=C(CS(=O)(=O)N1CCOCC1)c1ccccc1 | 2 | inactive | inactive | > 500 µM | > 500 µM | 
